High-throughput results deposited in PubChem BioAssay by several laboratories.
b-catenin transl = modulators of beta-catenin nuclear translocation, primary screen, imaging, HeLa cells, immunofluorescence, high-content; nuclear translocation activity, % at 5 µM; 0.3% of 190,000 active;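 active = nuclear translocation activity above 50% at 5 µM, with a well cell count of 50 or more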;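 also: per-cell ratio of nuclear to cytoplasmic median beta-catenin stain intensity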
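Technique: fluorescence imaging of beta-catenin antibody stain plus DAPI / Material: human HeLa cell line / Incubation: compound treatment 24 h, 37°C, 5% CO2 / Read-out basis: % activation of per-cell nuclear versus cytoplasmic median beta-catenin signal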
MT stabilizer = microtubule stabilizers in HeLa cells, primary screen, imaging, high-content imaging; % tubulin-high responders, % at 10 µM; AID 2205, 2009; HeLa tubulin immunostaining HCS, 24 h; share of cells brighter than vehicle mean+2SD; 0.83% of 200,000 active;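 active = plate Z-score above 3 for both tubulin-high and condensed-nucleus cell shares, with cell loss under 80%, at 10 µM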;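 also: anti alpha tubulin signal scored within the nucleus-defined area of each cell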
Autophagy HCS = autophagy modulators in MEF cells, primary screen, imaging, high-content, MEF GFP-LC3; MEF GFP-LC3 puncta imaging; test concentration mostly 10 µM; calls only at 10 µM (by protocol); 0.98% of 190,000 active; AID 463193, 2010;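 active = percentage of spot-positive cells more than 3 SD above its plate mean, without a fluorescence outlier flag or 80% toxicity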
CHOP inh = inhibitors of CHOP promoter induction, primary screen, cell-based, unfolded protein response, luciferase reporter; CHO-K1 CHOP-promoter luciferase, tunicamycin-induced, 15-18 h; inhibition, % at 10 µM; 3.8% of 220,000 active; AID 2732, 2010;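 active = compounds that reduced the stress-induced luciferase reporter signal by more than about 70% of percent inhibition, limit read from the data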
Lmaj promast = Leishmania major promastigote growth inhibition, primary screen. inhibition, % at 10 µM. 9% of 200,000 active. Leishmania major promastigotes, resazurin fluorescence viability; in the data active = inhibition above about 50%;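 also: promastigotes grown with compound for 44 hours at 28 °C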
Dynein cargo inh = inhibitors of GR-EGFP nuclear translocation, primary screen, dynein cargo transport inhibitor project, imaging, high-content, 3617.4 mouse cells. test concentration mostly 20 µM; stimulated with dexamethasone, 1 µM; hits give low values. AID 1381, 2008. z-score, hits read low. 0.47% of 220,000 active;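 active = plate z-score of nuclear minus cytoplasmic receptor signal below a set negative limit, without overly bright fluorescence or cell loss, cut at about -3.5 in these data, passing the limit was not always enough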;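 also: z-score of nuclear minus cytoplasmic ring GR-EGFP intensity difference per well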
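Buffer or medium: Induction medium lacking tetracycline, stripped serum | Also added: Dexamethasone agonist, 1.0 µM final, for 30 min | Timing: 48 h induction, 1 h compound, 30 min dex at 37 °C | Detection: Formaldehyde fixation, Hoechst nuclear stain, 10x automated fluorescence imaging | Measure: Nuclear versus cytoplasmic GR-EGFP signal, averaged per well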
Lmaj promast 1uM = Leishmania major promastigote growth inhibition, confirmation, 1 µM repeat of primary hits; shares compounds with Lmaj promast; L. major promastigote growth, resazurin fluorescence, 48 h; inhibition, % at 1 µM; 13% of 1,100 active; AID 1258, 2008;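 active = inhibition above about 50% in both repeat tests, limit read from the data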
Numbers stand for hits. Hits are enriched below; roughly 12% of the tested compounds scored in any of these assays.

Results for COc1ccc(C(=O)OCC(=O)c2c(N)n(C)c(=O)n(C)c2=O)cc1OC ?
b-catenin transl: inactive; MT stabilizer: inactive; Autophagy HCS: inactive; CHOP inh: inactive; Lmaj promast: inactive; Dynein cargo inh: inactive

What do the screens show for `CCn1cc([N+](=O)[O-])c(C(=O)N2N=C(c3ccc(OC)cc3OC)CC2c2ccccc2O)n1` (stereo unspecified)?
b-catenin transl: inactive; MT stabilizer: inactive; Autophagy HCS: inactive; CHOP inh: inactive; Lmaj promast: 60.0; Dynein cargo inh: inactive; Lmaj promast 1uM: inactive

Results for CC(C)[C@H](NS(=O)(=O)c1ccc2c(c1)OCCO2)C(=O)OCC(=O)Nc1cccc(Cl)c1Cl ?
b-catenin transl: inactive; MT stabilizer: inactive; Autophagy HCS: inactive; CHOP inh: inactive; Lmaj promast: inactive; Dynein cargo inh: inactive

What do the screens show for `CC(C)c1ccccc1NC(=O)COC(=O)Cc1c[nH]c2ccccc12`?
b-catenin transl: inactive; MT stabilizer: inactive; Autophagy HCS: inactive; CHOP inh: inactive; Lmaj promast: 50; Dynein cargo inh: inactive; Lmaj promast 1uM: inactive

How did S=C(Nc1ccc(Oc2ccc(NC(=S)NC3CCCCC3)cc2)cc1)NC1CCCCC1 do in these assays?
MT stabilizer: inactive; Autophagy HCS: inactive; CHOP inh: inactive; Lmaj promast: 58; Dynein cargo inh: inactive; Lmaj promast 1uM: inactive

How did CC(C)Nc1nc(Cl)nc(NNC(=O)C(C)Oc2ccccc2)n1 (stereo unspecified) do in these assays?
b-catenin transl: inactive; MT stabilizer: inactive; Autophagy HCS: inactive; CHOP inh: inactive; Lmaj promast: inactive; Dynein cargo inh: inactive

How did CCc1cc2c(nc1CC)CCN(CC/C(C)=N/O[C@@H](C)c1cc(-c3c(C)cc(C)cc3C)no1)C2 do in these assays?
b-catenin transl: inactive; MT stabilizer: inactive; Autophagy HCS: inactive; CHOP inh: inactive; Lmaj promast: 92; Dynein cargo inh: inactive; Lmaj promast 1uM: inactive

How did C1=Nc2ccccc2CN1c1ccccc1 do in these assays?
b-catenin transl: inactive; MT stabilizer: inactive; Autophagy HCS: inactive; CHOP inh: inactive; Lmaj promast: 85.1; Dynein cargo inh: inactive; Lmaj promast 1uM: inactive

Results for CCOC(=O)C1=C(CS(=O)(=O)c2ccc(F)c(C)c2)NC(=O)NC1c1ccc(O)c(O)c1 (stereo unspecified) ?
b-catenin transl: inactive; MT stabilizer: inactive; Autophagy HCS: inactive; CHOP inh: inactive; Lmaj promast: inactive; Dynein cargo inh: inactive

How did CCOc1ccccc1/C=N/NC(=O)CNC(=O)c1cccs1 do in these assays?
b-catenin transl: inactive; MT stabilizer: inactive; Autophagy HCS: inactive; CHOP inh: inactive; Lmaj promast: inactive; Dynein cargo inh: inactive

How did CC1(C)CC(=O)C=C(N2CCNCC2)C1 do in these assays?
b-catenin transl: inactive; MT stabilizer: inactive; Autophagy HCS: inactive; CHOP inh: inactive; Lmaj promast: inactive; Dynein cargo inh: inactive

How did COc1ccc(NC2=Nc3cccc4cccc2c34)cc1 do in these assays?
b-catenin transl: inactive; MT stabilizer: inactive; Autophagy HCS: inactive; CHOP inh: inactive; Lmaj promast: 74; Dynein cargo inh: inactive; Lmaj promast 1uM: inactive

How did Cc1cc(C)c(NC(=O)CSc2nnc(SCC(=O)Nc3c(C)cc(C)cc3C)n2N)c(C)c1 do in these assays?
b-catenin transl: inactive; MT stabilizer: inactive; Autophagy HCS: inactive; CHOP inh: inactive; Lmaj promast: inactive; Dynein cargo inh: inactive

How did Cc1nnc(SCC(=O)Nc2nc(-c3ccc(F)cc3)cs2)[nH]c1=O do in these assays?
b-catenin transl: inactive; MT stabilizer: inactive; Autophagy HCS: inactive; CHOP inh: inactive; Lmaj promast: inactive; Dynein cargo inh: inactive

What do the screens show for `CC(=O)c1ccccc1NS(=O)(=O)c1c(C)nn(-c2ccccc2)c1C`?
MT stabilizer: inactive; Autophagy HCS: inactive; CHOP inh: inactive; Lmaj promast: 96; Dynein cargo inh: inactive; Lmaj promast 1uM: inactive

How did Cc1ccn2cc(C34CC5CC(CC(C5)C3)C4)nc2c1 do in these assays?
b-catenin transl: inactive; MT stabilizer: inactive; Autophagy HCS: inactive; CHOP inh: inactive; Lmaj promast: 60; Dynein cargo inh: inactive; Lmaj promast 1uM: inactive

What do the screens show for `Cc1noc(C)c1-c1nc(CS(=O)(=O)c2ccc(F)cc2)no1`?
b-catenin transl: inactive; CHOP inh: inactive; Dynein cargo inh: inactive

How did Cc1ccc(-n2nc3c(c2NC(=O)c2c(-c4ccccc4Cl)noc2C)CSC3)cc1 do in these assays?
b-catenin transl: inactive; MT stabilizer: inactive; Autophagy HCS: inactive; CHOP inh: inactive; Lmaj promast: inactive; Dynein cargo inh: inactive

Results for CCCCOc1ccccc1NC(=O)C=C(C)C ?
b-catenin transl: inactive; MT stabilizer: inactive; Autophagy HCS: inactive; CHOP inh: inactive; Lmaj promast: inactive; Dynein cargo inh: inactive

What do the screens show for `CN(C)CCCN1c2ccccc2CCc2ccc(Cl)cc21`?
MT stabilizer: inactive; Autophagy HCS: inactive; CHOP inh: inactive; Lmaj promast: 99; Dynein cargo inh: inactive; Lmaj promast 1uM: inactive

What do the screens show for `CCOC(=O)C1C(C(=O)OCC)C1(c1ccccc1)c1ccccc1` (stereo unspecified)?
MT stabilizer: inactive; Autophagy HCS: inactive; CHOP inh: inactive; Lmaj promast: 89; Dynein cargo inh: inactive; Lmaj promast 1uM: inactive

What do the screens show for `CCOC(=O)C(C)Oc1ccc(=O)n(-c2ccccc2)n1` (stereo unspecified)?
b-catenin transl: inactive; MT stabilizer: inactive; Autophagy HCS: inactive; CHOP inh: inactive; Lmaj promast: inactive; Dynein cargo inh: inactive

What do the screens show for `Cc1ccc(OC(C)c2nnc(N)s2)cc1Cl` (stereo unspecified)?
MT stabilizer: inactive; Autophagy HCS: inactive; CHOP inh: inactive; Lmaj promast: 99.6; Dynein cargo inh: inactive; Lmaj promast 1uM: inactive

What do the screens show for `Cc1sc2ncn(CC(=O)OC(C)C)c(=O)c2c1C`?
b-catenin transl: inactive; MT stabilizer: inactive; Autophagy HCS: inactive; CHOP inh: inactive; Lmaj promast: inactive; Dynein cargo inh: inactive

How did CCOC(=O)C1=NN(c2ccccc2)C2(S1)SC(C(C)=O)=C(C)N2c1ccccc1 (stereo unspecified) do in these assays?
b-catenin transl: inactive; MT stabilizer: inactive; Autophagy HCS: inactive; CHOP inh: inactive; Lmaj promast: 61.4; Dynein cargo inh: inactive; Lmaj promast 1uM: inactive

Results for Cc1ccc(S(=O)(=O)N2CCC(=O)N(C(COCc3ccc(C(F)(F)F)cc3)Cc3ccccc3)CC2)cc1 (stereo unspecified) ?
MT stabilizer: inactive; Autophagy HCS: inactive; CHOP inh: inactive; Lmaj promast: 73; Dynein cargo inh: inactive; Lmaj promast 1uM: inactive

What do the screens show for `COc1ccccc1N(Cc1ccccc1)S(=O)(=O)c1cc(C(=O)O)ccc1Cl`?
b-catenin transl: inactive; MT stabilizer: inactive; Autophagy HCS: inactive; CHOP inh: inactive; Lmaj promast: inactive; Dynein cargo inh: inactive
